The subject of experiment [1] is Plasmodium falciparum. Kind of experiment: Inhibition of Plasmodium falciparum protein farnesyltransferase at 50 nM by scintillation proximity assay.
Experiment [2] concerns Plasmodium falciparum. The experiment is described as follows: Inhibition of Plasmodium falciparum protein farnesyltransferase at 5 nM by scintillation proximity assay.
The subject of experiment [3] is Plasmodium falciparum. The experiment is described as follows: Inhibition of Plasmodium falciparum protein farnesyltransferase at 0.5 nM by scintillation proximity assay.
In experiment [4] the test system is Plasmodium falciparum. Kind of experiment: Antimalarial activity against Plasmodium falciparum 3D7. It counts as functional. Conditions: Plasmodium falciparum, 3D7; read-out: ED50 (the source's name). An outline of the steps:
(§1)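 Asynchronous culture in type A+ erythrocytes at 0.5% parasitemia and 0.5% hematocrit, grown in RPMI-1640 with 20% heat-inactivated human A+ plasma. Compound was serially diluted from a top final 5 µM, with DMSO vehicle as 100% growth. Plates ran 48 h at 37 °C under 5% CO2/5% O2/90% N2, then [3H]-hypoxanthine (0.3 µCi) for 24 h. Filter-harvested counts were corrected for the uninfected-RBC background. ED50 by linear regression; duplicates averaged.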

Experiment [5] has as its system Plasmodium falciparum. The experiment is described as follows: Antimalarial activity against Plasmodium falciparum K1. The class given is functional. The conditions noted are these: Plasmodium falciparum, K1; read-out: ED50 (the source's name). In a few lines: as §1
Experiment [6] has as its target Protein farnesyltransferase (Rattus norvegicus). Kind of experiment: Inhibition of protein farnesyltransferase.
Experiment [7] is described as follows: Inhibition of Plasmodium falciparum protein farnesyltransferase by scintillation proximity assay.

On to `Cn1cncc1CN1CC(N(Cc2ccccn2)S(=O)(=O)c2ccccn2)Cc2cc(C#N)ccc21` (stereo unspecified), for which the inhibition in the experiment with Plasmodium falciparum [1] was found to be 100%; in the experiment on Plasmodium falciparum [2], 93%; with Plasmodium falciparum [3] it was 4%. In addition, the EC50 with Plasmodium falciparum [4] turned out to be 51 nM; with Plasmodium falciparum [5], 100 nM. The compound also came in with an IC50 in experiment [6] of 3.8 nM.
`Cn1cnc(S(=O)(=O)N(CC2CCNCC2)C2Cc3cc(C#N)ccc3N(Cc3cncn3C)C2)c1` (stereo unspecified): the inhibition stood at 65% in the experiment on Plasmodium falciparum [1], 6% in the experiment on Plasmodium falciparum [2] and 0% with Plasmodium falciparum [3]. Also, the EC50 in the experiment with Plasmodium falciparum [4] and in the experiment on Plasmodium falciparum [5] was greater than 5000 nM in each case. The compound further returned an IC50 in experiment [6] of 105 nM.
For the compound `Cn1cncc1CN1CC(N(CCn2cccc2)S(=O)(=O)c2ccccn2)Cc2cc(C#N)ccc21` (stereo unspecified), the values for the inhibition in the experiment with Plasmodium falciparum [1], in the experiment on Plasmodium falciparum [2] and in the experiment on Plasmodium falciparum [3] were 99%, 96% and 74%, respectively. Also, the results for the EC50 with Plasmodium falciparum [4] and in the experiment on Plasmodium falciparum [5] were 17 nM and 10 nM, respectively. The same compound displayed an IC50 in experiment [6] of 1.7 nM.
With `Cn1cnc(S(=O)(=O)N(Cc2ccc(C(=O)O)cc2)C2Cc3cc(C#N)ccc3N(Cc3cncn3C)C2)c1` (stereo unspecified), the inhibition in the experiment with Plasmodium falciparum [1] is 66%; in the experiment on Plasmodium falciparum [2] it was 19%; with Plasmodium falciparum [3], 0%. Also, the EC50 in the experiment with Plasmodium falciparum [4] and with Plasmodium falciparum [5] was greater than 5000 nM in each case. In experiment [6], this compound displayed an IC50 of 4.8 nM.
Take `CCCC(=O)N1CCC(CN(C2Cc3cc(C#N)ccc3N(Cc3cncn3C)C2)S(=O)(=O)c2ccccn2)CC1` (stereo unspecified): the inhibition in the experiment with Plasmodium falciparum [1] was 95%; in the experiment with Plasmodium falciparum [2], 12%; in the experiment on Plasmodium falciparum [3], 63%. The IC50 in experiment [7] is 3 nM; in experiment [6], 6.5 nM. For the same compound, the EC50 in the experiment on Plasmodium falciparum [4] was found to be 80 nM; with Plasmodium falciparum [5], 690 nM.
Consider `Cn1cncc1CN1CC(N(CC(=O)NC(C)(C)C)S(=O)(=O)c2nccn2C)Cc2cc(C#N)ccc21` (stereo unspecified), for which the inhibition with Plasmodium falciparum [1] worked out at 80%; in the experiment with Plasmodium falciparum [2], 27%; in the experiment with Plasmodium falciparum [3], 2%. Further, the IC50 in experiment [7] turned out to be 8 nM; in experiment [6], 5 nM. Also, the EC50 in the experiment with Plasmodium falciparum [4] turned out to be 750 nM; with Plasmodium falciparum [5], 3100 nM.
For `Cn1cncc1CN1CC(N(Cc2ccc3ccccc3c2Br)S(=O)(=O)c2ccccn2)Cc2cc(C#N)ccc21` (stereo unspecified), the inhibition turned out to be 55% with Plasmodium falciparum [1] and 13% with Plasmodium falciparum [2]. In experiment [6], this compound gave an IC50 of 440 nM.
`Cn1cnc(S(=O)(=O)N(Cc2ccc3ccccc3c2Br)C2Cc3cc(C#N)ccc3N(Cc3cncn3C)C2)c1` (stereo unspecified): the inhibition was found to be 69% in the experiment with Plasmodium falciparum [1], 9% in the experiment on Plasmodium falciparum [2] and 0% in the experiment on Plasmodium falciparum [3]. The EC50 was 3000 nM in the experiment on Plasmodium falciparum [4] and 4500 nM in the experiment on Plasmodium falciparum [5]. The compound also had an IC50 in experiment [6] of 1000 nM.
On to `Cn1cncc1CN1CC(N(CC2CCN(C(=O)OC(C)(C)C)CC2)S(=O)(=O)c2ccccn2)Cc2cc(C#N)ccc21` (stereo unspecified), for which the inhibition in the experiment with Plasmodium falciparum [1] was 100%; with Plasmodium falciparum [2], 89%; in the experiment with Plasmodium falciparum [3] it was 19%. The EC50 in the experiment on Plasmodium falciparum [5] is 180 nM. The same compound returned an IC50 in experiment [6] of 7 nM.
`COCCCN(C1Cc2cc(C#N)ccc2N(Cc2cncn2C)C1)S(=O)(=O)c1cn(C)cn1` (stereo unspecified): the inhibition was determined as 99% in the experiment on Plasmodium falciparum [1], 92% in the experiment on Plasmodium falciparum [2] and 25% in the experiment with Plasmodium falciparum [3]. Besides, the EC50 in the experiment with Plasmodium falciparum [4] stood at 75 nM; in the experiment with Plasmodium falciparum [5], 50 nM. The compound further yielded an IC50 in experiment [6] of 7.5 nM.
As to `Cn1cncc1CN1CC(N(Cc2cc3nsnc3cc2Cl)S(=O)(=O)c2ccccn2)Cc2cc(C#N)ccc21` (stereo unspecified), the results for the inhibition with Plasmodium falciparum [1] and in the experiment with Plasmodium falciparum [2] were 53% and 4%, respectively. Besides, the EC50 with Plasmodium falciparum [4] and in the experiment on Plasmodium falciparum [5] was 3000 nM in each case. In experiment [6], this compound displayed an IC50 of 10 nM.
Regarding `Cn1cncc1CN1CC(N(CC2CCN(C(=O)CC(C)(C)C)CC2)S(=O)(=O)c2ccccn2)Cc2cc(C#N)ccc21` (stereo unspecified), the results for the inhibition in the experiment on Plasmodium falciparum [1], in the experiment with Plasmodium falciparum [2] and in the experiment with Plasmodium falciparum [3] were 96%, 36% and 88%, respectively. The IC50 was determined as 0.6 nM in experiment [7] and 7.8 nM in experiment [6]. The figures for the EC50 in the experiment with Plasmodium falciparum [4] and in the experiment with Plasmodium falciparum [5] were 20 nM and 76 nM, respectively.
Take `Cn1cncc1CN1CC(N(CC2CCN(C(=O)c3ccccc3)CC2)S(=O)(=O)c2ccccn2)Cc2cc(C#N)ccc21` (stereo unspecified): the inhibition in the experiment with Plasmodium falciparum [1] stood at 94%; with Plasmodium falciparum [2], 20%; with Plasmodium falciparum [3], 63%. For the same compound, the results for the IC50 in experiment [7] and in experiment [6] were 7 nM and 16 nM, respectively. Further, the EC50 in the experiment with Plasmodium falciparum [4] was 150 nM; in the experiment with Plasmodium falciparum [5] it was 330 nM.
In the case of `CCOC(=O)N1CCC(CN(C2Cc3cc(C#N)ccc3N(Cc3cncn3C)C2)S(=O)(=O)c2ccccn2)CC1` (stereo unspecified), the inhibition with Plasmodium falciparum [1] came out at 100%; in the experiment on Plasmodium falciparum [2], 46%; in the experiment with Plasmodium falciparum [3], 95%. Also, the IC50 in experiment [7] was 0.5 nM; in experiment [6] it was 5.5 nM. Also, the figures for the EC50 with Plasmodium falciparum [4] and in the experiment on Plasmodium falciparum [5] were 55 nM and 40 nM, respectively.
For `Cc1onc(-c2ccccc2)c1CN(C1Cc2cc(C#N)ccc2N(Cc2cncn2C)C1)S(=O)(=O)c1ccccn1` (stereo unspecified), the inhibition in the experiment on Plasmodium falciparum [1] was determined as 100%; in the experiment on Plasmodium falciparum [2] it was 93%; in the experiment on Plasmodium falciparum [3], 42%. Besides, the EC50 in the experiment on Plasmodium falciparum [4] amounted to 45 nM; with Plasmodium falciparum [5], 56 nM. The compound further registered an IC50 in experiment [6] of 3 nM.
Consider `Cn1cnc(S(=O)(=O)N(Cc2ccc(-n3cccn3)cc2)C2Cc3cc(C#N)ccc3N(Cc3cncn3C)C2)c1` (stereo unspecified), for which the inhibition with Plasmodium falciparum [1] came out at 98%; with Plasmodium falciparum [2], 98%; with Plasmodium falciparum [3], 56%. The results for the IC50 in experiment [7] and in experiment [6] were 0.5 nM and 2.6 nM, respectively. In addition, the figures for the EC50 with Plasmodium falciparum [4] and in the experiment on Plasmodium falciparum [5] were 42 nM and 38 nM, respectively.
As for `CC(C)COC(=O)N1CCC(CN(C2Cc3cc(C#N)ccc3N(Cc3cncn3C)C2)S(=O)(=O)c2ccccn2)CC1` (stereo unspecified), the inhibition in the experiment with Plasmodium falciparum [1] was determined as 100%; in the experiment with Plasmodium falciparum [2], 12%; in the experiment on Plasmodium falciparum [3] it was 88%. In addition, the IC50 in experiment [7] is 1.4 nM; in experiment [6], 25 nM. Also, the EC50 in the experiment with Plasmodium falciparum [4] and with Plasmodium falciparum [5] was 62 nM throughout.
On to `CCC(=O)N1CCC(CN(C2Cc3cc(C#N)ccc3N(Cc3cncn3C)C2)S(=O)(=O)c2ccccn2)CC1` (stereo unspecified), for which the inhibition with Plasmodium falciparum [1] amounted to 99%; with Plasmodium falciparum [2], 20%; in the experiment on Plasmodium falciparum [3] it was 82%. The IC50 in experiment [7] turned out to be 0.8 nM. Further, the EC50 in the experiment on Plasmodium falciparum [4] was 16 nM; in the experiment with Plasmodium falciparum [5], 25 nM.
As for `Cc1ccccc1CN(C1Cc2cc(C#N)ccc2N(Cc2cncn2C)C1)S(=O)(=O)c1cn(C)cn1` (stereo unspecified), the inhibition in the experiment on Plasmodium falciparum [1] amounted to 100%; in the experiment with Plasmodium falciparum [2], 95%; in the experiment with Plasmodium falciparum [3], 34%. The values for the EC50 in the experiment with Plasmodium falciparum [4] and with Plasmodium falciparum [5] were 55 nM and 20 nM, respectively. This compound also came in with an IC50 in experiment [6] of 3.4 nM.

The values are drawn from ChEMBL document CHEMBL1148785, “Second generation tetrahydroquinoline-based protein farnesyltransferase inhibitors as antimalarials” (J Med Chem, 2007).
